SMILES strings stand for the structures. In brackets after ≈: the same amount, converted by molar mass.

Common to all, as to format: functional
One assay relates to Bacillus subtilis. Briefly: Antimicrobial activity against Bacillus subtilis KCTC 1021 after 24 hrs by broth dilution method. The settings on record: KCTC 1021, 24 h. The gist of the method: (§1)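 Twofold serial dilutions in nutrient broth (0.5–512.0 μg/mL) in microtiter plates. An overnight culture was adjusted to 1.5 × 10⁸ cfu/mL against the 0.5 McFarland standard and added to each dilution. Plates were incubated 24 h at 37 °C. MIC was the lowest concentration giving no visible growth (turbidity).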
Background: In broth dilution the organism is exposed to a series of concentrations in liquid medium.

A further assay relates to Escherichia coli. The assay can be described thus: Antimicrobial activity against Escherichia coli KCTC 1923 after 24 hrs by broth dilution method. The following applies: KCTC 1923, 24 h. The gist of the method: as §1
A further assay concerns Saccharomyces cerevisiae. The assay can be described thus: Antimicrobial activity against Saccharomyces cerevisiae KCTC 7913 after 48 hrs by broth dilution method. The settings on record: KCTC 7913, 48 h. The gist of the method: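 Yeast maltose broth, with twofold serial dilutions spanning 0.5–512.0 μg/mL in microtiter plates. An overnight yeast culture was adjusted to 1.5 × 10⁸ cfu/mL by the 0.5 McFarland standard and added to each well. Plates were held 48 h at 30 °C. MIC was the lowest concentration without visible turbidity.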

As for `C=C/C=C(\C)CC[C@@H]1C[C@H](O)CC(=O)O1` [IEODOMYCIN B], the MIC (as a rule, the lowest concentration that inhibits growth of the organism) turned out to be 32 µg/mL (≈ 152 µM) against Bacillus subtilis, 32 µg/mL (≈ 152 µM) against Escherichia coli and 256 µg/mL (≈ 1220 µM) against Saccharomyces cerevisiae.

For `C=C/C=C(\C)CC[C@@H](O)C[C@H](O)CC(=O)OC` [IEODOMYCIN A], the MIC against Bacillus subtilis worked out at 32 µg/mL (≈ 132 µM); with Escherichia coli it was 32 µg/mL (≈ 132 µM); with Saccharomyces cerevisiae it was 256 µg/mL (≈ 1060 µM).

For `C[C@@H](O)CCC/C=C/C=C/[C@@H](O)CC(=O)O` [IEODOMYCIN C], the MIC against Bacillus subtilis was 32 µg/mL (≈ 140 µM); with Escherichia coli it was 32 µg/mL (≈ 140 µM); in the assay on Saccharomyces cerevisiae, 256 µg/mL (≈ 1120 µM).

Consider `C[C@@H](O)CCC/C=C/C=C/C(=O)O` [IEODOMYCIN D], for which the MIC in the assay on Bacillus subtilis is 32 µg/mL (≈ 174 µM); with Escherichia coli, 32 µg/mL (≈ 174 µM); with Saccharomyces cerevisiae it was 256 µg/mL (≈ 1390 µM).

For the origin of these results see ChEMBL document CHEMBL1811862, “Ieodomycins A-D, antimicrobial fatty acids from a marine Bacillus sp” (2011).
